Measured values reported in ChEMBL document CHEMBL1914336, “Use of the hydantoin isostere to produce inhibitors showing selectivity toward the vesicular glutamate transporter versus the obligate exchange transporter system x(c)(-)” (Bioorg Med Chem Lett, 2011).

Assays:
[1] = species: Rattus norvegicus; assay: Inhibition of VGLUT in rat synaptic vesicles assessed as glutamate uptake at 5 mM relative to control; design: scale not given: the % may be the effect or the level left
Method in brief: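 Rat brain synaptic vesicles were isolated and VGLUT-mediated uptake of 250 μM L-glutamate was measured with inhibitor at 5 mM. Uptake was corrected for non-specific uptake, normalized to protein content and expressed as % of control.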

[2] = target: T1, Cystine/glutamate transporter (Homo sapiens) (UniProt Q9UPY5); assay: Inhibition of cystine/glutamate transporter in human SNB19 cells assessed as [3H]glutamate uptake at 500 uM; format: cell-based; design: scale not given: the % may be the effect or the level left; conditions: SNB-19
T1 sequence (whole entry): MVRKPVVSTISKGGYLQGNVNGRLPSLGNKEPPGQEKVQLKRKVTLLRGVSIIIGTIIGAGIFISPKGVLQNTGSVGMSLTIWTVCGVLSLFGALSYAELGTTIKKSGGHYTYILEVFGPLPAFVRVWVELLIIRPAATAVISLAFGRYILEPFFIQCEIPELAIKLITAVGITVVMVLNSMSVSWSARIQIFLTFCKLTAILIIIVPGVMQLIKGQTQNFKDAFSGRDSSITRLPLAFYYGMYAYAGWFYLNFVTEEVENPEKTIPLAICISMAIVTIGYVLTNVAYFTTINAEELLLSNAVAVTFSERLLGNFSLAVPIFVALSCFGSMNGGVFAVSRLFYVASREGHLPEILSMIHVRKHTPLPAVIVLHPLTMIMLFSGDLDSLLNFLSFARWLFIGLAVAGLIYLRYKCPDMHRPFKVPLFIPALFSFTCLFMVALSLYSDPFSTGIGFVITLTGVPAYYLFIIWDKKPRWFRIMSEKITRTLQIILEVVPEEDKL
Method in brief: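 SNB19 glioma cells were kept under Na-free conditions and system xc−-mediated uptake of 100 μM L-glutamate was measured with inhibitor at 500 μM. Uptake was corrected for non-specific uptake and normalized to protein content.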

[3] = species: Rattus norvegicus; assay: Inhibition of VGLUT in rat synaptic vesicles assessed as glutamate uptake at 500 uM relative to control; design: scale not given: the % may be the effect or the level left
[4] = target: Excitatory amino acid transporter 2 (Homo sapiens) (UniProt P43004); assay: Inhibition of EAAT2-mediated D-aspartate transport at 100 uM
Chain of Excitatory amino acid transporter 2 (Homo sapiens) (P43004 whole entry, the tested form may be a part): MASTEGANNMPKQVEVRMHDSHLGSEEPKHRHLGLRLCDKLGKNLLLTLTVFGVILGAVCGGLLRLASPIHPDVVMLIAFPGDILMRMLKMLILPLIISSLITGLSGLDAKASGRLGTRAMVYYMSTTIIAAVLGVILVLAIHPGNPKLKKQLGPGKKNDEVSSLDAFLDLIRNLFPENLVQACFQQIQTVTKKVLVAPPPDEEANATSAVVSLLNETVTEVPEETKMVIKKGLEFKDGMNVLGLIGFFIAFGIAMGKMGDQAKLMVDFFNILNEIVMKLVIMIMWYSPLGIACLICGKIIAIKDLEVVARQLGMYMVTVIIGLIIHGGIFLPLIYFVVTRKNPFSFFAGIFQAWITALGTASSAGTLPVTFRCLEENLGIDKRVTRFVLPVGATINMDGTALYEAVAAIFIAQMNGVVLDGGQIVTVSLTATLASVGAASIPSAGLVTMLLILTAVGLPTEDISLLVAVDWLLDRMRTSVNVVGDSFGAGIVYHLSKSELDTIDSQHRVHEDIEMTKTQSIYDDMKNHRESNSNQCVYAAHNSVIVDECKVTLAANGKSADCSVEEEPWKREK
Method in brief: (§1)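 Transport by EAAT1, EAAT2 or EAAT3 was measured with 25 μM D-aspartate as substrate and inhibitor present at 100 μM.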

[5] = target: Excitatory amino acid transporter 1 (Homo sapiens) (UniProt P43003); assay: Inhibition of EAAT1-mediated D-aspartate transport at 100 uM; method in brief: as §1
Chain of Excitatory amino acid transporter 1 (Homo sapiens) (P43003 whole entry, the tested form may be a part): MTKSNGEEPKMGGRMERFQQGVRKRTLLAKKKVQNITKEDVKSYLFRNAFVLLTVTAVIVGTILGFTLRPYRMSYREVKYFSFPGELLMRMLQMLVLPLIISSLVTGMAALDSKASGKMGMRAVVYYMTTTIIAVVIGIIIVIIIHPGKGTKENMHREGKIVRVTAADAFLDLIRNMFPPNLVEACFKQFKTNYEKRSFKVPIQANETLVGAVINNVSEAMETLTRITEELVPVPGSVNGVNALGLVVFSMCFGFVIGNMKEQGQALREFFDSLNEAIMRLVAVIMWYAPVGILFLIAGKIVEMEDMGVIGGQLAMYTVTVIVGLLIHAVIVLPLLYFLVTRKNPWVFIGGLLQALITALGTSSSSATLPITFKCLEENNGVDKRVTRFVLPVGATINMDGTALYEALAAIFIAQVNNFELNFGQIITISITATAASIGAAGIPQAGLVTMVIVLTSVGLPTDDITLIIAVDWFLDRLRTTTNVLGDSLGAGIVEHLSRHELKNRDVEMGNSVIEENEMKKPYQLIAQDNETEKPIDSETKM

[6] = Inhibition of VGLUT in rat synaptic vesicles assessed as inhibition of glutamate uptake
Method in brief: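 Dose–response for VGLUT inhibition in synaptic vesicles isolated from rat brain, using 250 μM L-glutamate as substrate. Uptake was corrected for non-specific uptake and normalized to protein; IC50 was taken from the dose curve.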

[7] = target: Excitatory amino acid transporter 3 (Homo sapiens) (UniProt P43005); assay: Inhibition of EAAT3-mediated D-aspartate transport at 100 uM
Chain of Excitatory amino acid transporter 3 (Homo sapiens) (P43005 whole entry, looked up, the tested form may be a part): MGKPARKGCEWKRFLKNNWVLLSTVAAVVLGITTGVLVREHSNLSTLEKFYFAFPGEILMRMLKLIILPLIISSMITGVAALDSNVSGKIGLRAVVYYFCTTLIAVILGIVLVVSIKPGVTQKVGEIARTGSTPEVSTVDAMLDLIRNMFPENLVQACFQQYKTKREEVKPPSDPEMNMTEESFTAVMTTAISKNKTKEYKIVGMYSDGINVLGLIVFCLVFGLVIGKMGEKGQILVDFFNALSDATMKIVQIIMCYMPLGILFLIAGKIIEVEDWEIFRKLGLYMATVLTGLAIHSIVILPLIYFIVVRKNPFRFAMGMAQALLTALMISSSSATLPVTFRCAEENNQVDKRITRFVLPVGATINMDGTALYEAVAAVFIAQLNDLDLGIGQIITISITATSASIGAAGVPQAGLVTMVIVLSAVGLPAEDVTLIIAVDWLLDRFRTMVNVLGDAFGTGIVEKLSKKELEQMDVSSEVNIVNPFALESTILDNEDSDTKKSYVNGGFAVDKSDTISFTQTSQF

Activity [1] [%]	Activity [2] [%]	SMILES	also measured
95	93	COC(=O)c1ccc(-c2ccc(C3NC(=O)NC3=O)cc2)cc1 (stereo not given)	–
87	85	O=C1NC(=O)C(c2ccc(-c3cccs3)s2)N1 (stereo not given)	–
78	85	O=C1NC(=O)C(c2ccc(C3NC(=O)NC3=O)cc2)N1 (stereo not given)	–
90	22	N[C@@H](CS)C(=O)O	–
121	100	O=C1NC(=O)C(c2ccccc2S(=O)(=O)O)N1 (stereo not given)	–
11	100	O=C1NC(=O)C(c2ccc(S(=O)(=O)O)cc2S(=O)(=O)O)N1 (racemic)	–
75	65	O=C1NC(=O)C(c2ccc(Br)s2)N1 (stereo not given)	–
103	82	O=C1NC(=O)C(c2c[nH]cn2)N1 (stereo not given)	–
74	92	O=C1NC(c2cccc3ccccc23)C(=O)N1CCCCN1C(=O)NC(c2cccc3ccccc23)C1=O (stereo not given)	–
111	95	O=C1NC(=O)C(c2cccnc2)N1 (stereo not given)	–
93	87	Cc1cc(C2NC(=O)NC2=O)sc1C (stereo not given)	–
76	66	Cc1ccc(C2NC(=O)NC2=O)s1 (stereo not given)	–
80	53	O=C1NC(=O)C(Cc2ccccc2)N1 (stereo not given)	–
0	82	Nc1c(/N=N/c2ccc(-c3ccc(/N=N/c4cc(S(=O)(=O)O)c5ccccc5c4N)cc3)cc2)cc(S(=O)(=O)O)c2ccccc12	Activity [3]: 31%
81	81	O=C1NC(=O)C(c2c3ccccc3cc3ccccc23)N1 (stereo not given)	–
6	51	O=C1NC(=O)C(c2ccc(C3NC(=O)NC3=O)s2)N1 (stereo not given)	inhibition [4]: < 12%; inhibition [5]: < 12%; IC50 [6]: 511 µM; inhibition [7]: < 12%
79	118	O=C1NC(=O)C(c2csc3ccccc23)N1 (stereo not given)	–
37	104	O=C1NC(=O)C(c2ccc(-c3ccc(C(=O)O)cc3)cc2)N1 (stereo not given)	–
97	80	O=C1NC(c2cccc3ccccc23)C(=O)N1CCCN1C(=O)NC(c2cccc3ccccc23)C1=O (stereo not given)	–
63	90	CN(C)c1ccc(/C=C/C2NC(=O)NC2=O)cc1 (stereo not given)	–
91	83	O=C1NC(=O)C(c2cccc3ccccc23)N1 (stereo not given)	–
5	49	O=Cc1ccc(C2NC(=O)NC2=O)s1 (racemic)	inhibition [4]: < 12%; inhibition [5]: < 12%; IC50 [6]: 355 µM; inhibition [7]: < 12%
23	87	CN(C)c1ccc(C2NC(=O)NC2=O)cc1 (stereo not given)	–
